Results as given in ChEMBL document CHEMBL4270599, “Synthesis of a 3'-C-ethynyl-β-d-ribofuranose purine nucleoside library: Discovery of C7-deazapurine analogs as potent antiproliferative nucleosides” (Eur J Med Chem, 2018).

Tests used:
LOX IMVI = test: Growth inhibition of human LOXIMVI cells assessed as cell growth at 10^-8 M incubated for 48 hrs by sulforhodamine B assay relative to control; type: functional; conditions: read-out: Activity
ACHN [1] = test: Growth inhibition of human ACHN cells assessed as cell growth at 10^-5 M incubated for 48 hrs by sulforhodamine B assay relative to control; type: functional; conditions: read-out: Activity
HOP-92 [2] = test: Cytotoxicity against human HOP92 cells after 48 hrs by SRB assay; type: functional; conditions: HOP-92, 48 h; for GI50: read-out: pGI50 (converted)
UACC-62 [3] = test: Growth inhibition of human UACC62 cells assessed as cell growth at 10^-6 M incubated for 48 hrs by sulforhodamine B assay relative to control; type: functional; conditions: UACC-62, 48 h, read-out: Activity
SW-620 [4] = test: Cytotoxicity against human SW620 cells after 48 hrs by SRB assay; type: functional; conditions: SW-620, 48 h; for GI50: read-out: pGI50 (converted)
OVCAR-3 = test: Growth inhibition of human OVCAR3 cells assessed as cell growth at 10^-6 M incubated for 48 hrs by sulforhodamine B assay relative to control; type: functional; conditions: OVCAR-3, 48 h, read-out: Activity
CCRF-CEM = test: Growth inhibition of human CCRF-CEM cells assessed as cell growth at 10^-8 M incubated for 48 hrs by sulforhodamine B assay relative to control; type: functional; conditions: read-out: Activity
BT-549 = test: Growth inhibition of human BT549 cells assessed as cell growth at 10^-8 M incubated for 48 hrs by sulforhodamine B assay relative to control; type: functional; conditions: BT-549, 48 h, read-out: Activity
ACHN [5] = test: Growth inhibition of human ACHN cells assessed as cell growth at 10^-4 M incubated for 48 hrs by sulforhodamine B assay relative to control; type: functional; conditions: read-out: Activity
SF-539 = test: Cytotoxicity against human SF539 cells after 48 hrs by SRB assay; type: functional; conditions: SF-539, 48 h; for GI50: read-out: pGI50 (converted)
OVCAR-5 = test: Growth inhibition of human OVCAR5 cells assessed as cell growth at 10^-4 M incubated for 48 hrs by sulforhodamine B assay relative to control; type: functional; conditions: OVCAR-5, 48 h, read-out: Activity
ACHN [6] = test: Growth inhibition of human ACHN cells assessed as cell growth at 10^-8 M incubated for 48 hrs by sulforhodamine B assay relative to control; type: functional; conditions: read-out: Activity
DU-145 = test: Growth inhibition of human DU145 cells assessed as cell growth at 10^-6 M incubated for 48 hrs by sulforhodamine B assay relative to control; type: functional; conditions: DU-145, 48 h, read-out: Activity
SK-MEL-28 = test: Growth inhibition of human SK-MEL-28 cells assessed as cell growth at 10^-5 M incubated for 48 hrs by sulforhodamine B assay relative to control; type: functional; conditions: SK-MEL-28, 48 h, read-out: Activity
NCI-H226 = test: Growth inhibition of human NCI-H226 cells assessed as cell growth at 10^-5 M incubated for 48 hrs by sulforhodamine B assay relative to control; type: functional; conditions: NCI-H226, 48 h, read-out: Activity
RXF 393 = test: Growth inhibition of human RXF393 cells assessed as cell growth at 10^-8 M incubated for 48 hrs by sulforhodamine B assay relative to control; type: functional; conditions: RXF 393, 48 h, read-out: Activity
HeLa = test: Antiproliferative activity against human HeLa cells after 72 hrs by Coulter counter method; type: functional, cell-based
How it was run: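 Cell count assay in 96-well microtiter plates; (5–7.5) × 10⁴ tumor cells per well plus test compound. Cells proliferated at 37 °C in humidified CO₂-controlled atmosphere, 48 h for murine leukemia L1210, 72 h for human lymphocytic CEM and cervix carcinoma HeLa. Counted by Coulter counter; IC₅₀ is the concentration that inhibits proliferation by 50%.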

HOP-92 [7] = test: Growth inhibition of human HOP92 cells assessed as cell growth at 10^-6 M incubated for 48 hrs by sulforhodamine B assay relative to control; type: functional; conditions: HOP-92, 48 h, read-out: Activity
NCI-H23 = test: Growth inhibition of human NCI-H23 cells assessed as cell growth at 10^-5 M incubated for 48 hrs by sulforhodamine B assay relative to control; type: functional; conditions: NCI-H23, 48 h, read-out: Activity
EKVX = test: Cytotoxicity against human EKVX cells after 48 hrs by SRB assay; type: functional; conditions: for GI50: read-out: pGI50 (converted)
HT-29 = test: Growth inhibition of human HT-29 cells assessed as cell growth at 10^-6 M incubated for 48 hrs by sulforhodamine B assay relative to control; type: functional; conditions: HT-29, 48 h, read-out: Activity
MCF7 = test: Growth inhibition of human MCF7 cells assessed as cell growth at 10^-7 M incubated for 48 hrs by sulforhodamine B assay relative to control; type: functional; conditions: MCF7, 48 h, read-out: Activity
786-0 [8] = test: Growth inhibition of human 786-0 cells assessed as cell growth at 10^-6 M incubated for 48 hrs by sulforhodamine B assay relative to control; type: functional; conditions: 786-0, 48 h, read-out: Activity
SR [9] = test: Growth inhibition of human SR cells assessed as cell growth at 10^-4 M incubated for 48 hrs by sulforhodamine B assay relative to control; type: functional; conditions: read-out: Activity
UO-31 [10] = test: Cytotoxicity against human UO31 cells after 48 hrs by SRB assay; type: functional; conditions: UO-31, 48 h; for GI50: read-out: pGI50 (converted)
SF-295 = test: Growth inhibition of human SF295 cells assessed as cell growth at 10^-7 M incubated for 48 hrs by sulforhodamine B assay relative to control; type: functional; conditions: SF-295, 48 h, read-out: Activity
SR [11] = test: Growth inhibition of human SR cells assessed as cell growth at 10^-5 M incubated for 48 hrs by sulforhodamine B assay relative to control; type: functional; conditions: read-out: Activity
SK-MEL-5 = test: Growth inhibition of human SK-MEL-5 cells assessed as cell growth at 10^-6 M incubated for 48 hrs by sulforhodamine B assay relative to control; type: functional; conditions: SK-MEL-5, 48 h, read-out: Activity
786-0 [12] = test: Growth inhibition of human 786-0 cells assessed as cell growth at 10^-7 M incubated for 48 hrs by sulforhodamine B assay relative to control; type: functional; conditions: 786-0, 48 h, read-out: Activity
UACC-62 [13] = test: Cytotoxicity against human UACC62 cells after 48 hrs by SRB assay; type: functional; conditions: UACC-62, 48 h; for GI50: read-out: pGI50 (converted); for CC50: read-out: pLC50 (the source's name) (converted)
UO-31 [14] = test: Growth inhibition of human UO31 cells assessed as cell growth at 10^-6 M incubated for 48 hrs by sulforhodamine B assay relative to control; type: functional; conditions: UO-31, 48 h, read-out: Activity
SW-620 [15] = test: Growth inhibition of human SW620 cells assessed as cell growth at 10^-4 M incubated for 48 hrs by sulforhodamine B assay relative to control; type: functional; conditions: SW-620, 48 h, read-out: Activity
[16] = read-out: pLC50 (the source's name) (converted)
[17] = read-out: LC50 (the source's name)

C#C[C@@]1(O)[C@@H](CO)O[C@@H](n2ccc3c(N)ncnc32)[C@@H]1O
growth at 0.01 µM (LOX IMVI): 98% | growth at 10 µM (ACHN [1]): -18% | TGI (HOP-92 [2]; read-out: TGI): 5.56 µM | GI50 (HOP-92 [2]): 2.04 µM | CC50 (HOP-92 [2]; [16]): 22.9 µM | TGI (HOP-92 [2]; read-out: pTGI (converted)): 5.62 µM | growth at 1 µM (UACC-62 [3]): 82% | TGI (SW-620 [4]; read-out: TGI): 12.7 µM | GI50 (SW-620 [4]): 0.49 µM | CC50 (SW-620 [4]; [16]): > 100 µM | TGI (SW-620 [4]; read-out: pTGI (converted)): 12.6 µM | growth at 1 µM (OVCAR-3): 92% | growth at 0.01 µM (CCRF-CEM): 102% | growth at 0.01 µM (BT-549): 89% | growth at 100 µM (ACHN [5]): -24% | CC50 (SF-539; [17]): 11.6 µM | TGI (SF-539; read-out: TGI): 4.44 µM | GI50 (SF-539): 1.91 µM | CC50 (SF-539; [16]): 11.7 µM | TGI (SF-539; read-out: pTGI (converted)): 4.47 µM | growth at 100 µM (OVCAR-5): -31% | growth at 0.01 µM (ACHN [6]): 97% | growth at 1 µM (DU-145): 34% | growth at 10 µM (SK-MEL-28): 21% | growth at 10 µM (NCI-H226): -42% | growth at 0.01 µM (RXF 393): 99% | IC50 (HeLa): 0.88 µM | growth at 1 µM (HOP-92 [7]): 86% | growth at 10 µM (NCI-H23): -32% | TGI (EKVX; read-out: TGI): 5.43 µM | GI50 (EKVX): 1.51 µM | CC50 (EKVX; [16]): > 100 µM | TGI (EKVX; read-out: pTGI (converted)): 5.37 µM | growth at 1 µM (HT-29): 49% | growth at 0.1 µM (MCF7): 73% | growth at 1 µM (786-0 [8]): 68% | growth at 100 µM (SR [9]): 11% | TGI (UO-31 [10]; read-out: TGI): 3.58 µM | GI50 (UO-31 [10]): 1.41 µM | TGI (UO-31 [10]; read-out: pTGI (converted)): 3.55 µM | growth at 0.1 µM (SF-295): 98% | growth at 10 µM (SR [11]): 15% | growth at 1 µM (SK-MEL-5): 85% | growth at 0.1 µM (786-0 [12]): 92% | TGI (UACC-62 [13]; read-out: TGI): 4.48 µM | GI50 (UACC-62 [13]): 1.78 µM | CC50 (UACC-62 [13]): 19.5 µM | TGI (UACC-62 [13]; read-out: pTGI (converted)): 4.47 µM | growth at 1 µM (UO-31 [14]): 69% | growth at 100 µM (SW-620 [15]): -45%

C#C[C@@]1(O)[C@@H](CO)O[C@@H](n2cc(F)c3c(N)ncnc32)[C@@H]1O
growth at 0.01 µM (LOX IMVI): 96% | growth at 10 µM (ACHN [1]): 2% | CC50 (HOP-92 [2]; [17]): > 100 µM | GI50 (HOP-92 [2]): 0.038 µM | growth at 1 µM (UACC-62 [3]): 12% | CC50 (SW-620 [4]; [17]): > 100 µM | TGI (SW-620 [4]; read-out: TGI): 2.9 µM | GI50 (SW-620 [4]): 0.158 µM | TGI (SW-620 [4]; read-out: pTGI (converted)): 2.88 µM | growth at 1 µM (OVCAR-3): 52% | growth at 0.01 µM (CCRF-CEM): 95% | growth at 0.01 µM (BT-549): 98% | growth at 100 µM (ACHN [5]): 2% | CC50 (SF-539; [17]): > 100 µM | TGI (SF-539; read-out: TGI): 5.29 µM | GI50 (SF-539): 1.32 µM | TGI (SF-539; read-out: pTGI (converted)): 5.25 µM | growth at 100 µM (OVCAR-5): 7% | growth at 0.01 µM (ACHN [6]): 102% | growth at 1 µM (DU-145): 16% | growth at 10 µM (SK-MEL-28): 37% | growth at 10 µM (NCI-H226): -44% | growth at 0.01 µM (RXF 393): 94% | IC50 (HeLa): 0.15 µM | growth at 1 µM (HOP-92 [7]): 24% | growth at 10 µM (NCI-H23): -4% | CC50 (EKVX; [17]): > 100 µM | TGI (EKVX; read-out: TGI): 11.3 µM | GI50 (EKVX): 0.676 µM | TGI (EKVX; read-out: pTGI (converted)): 11.2 µM | growth at 1 µM (HT-29): 11% | growth at 0.1 µM (MCF7): 51% | growth at 1 µM (786-0 [8]): 43% | growth at 100 µM (SR [9]): 3% | TGI (UO-31 [10]; read-out: TGI): 2.48 µM | GI50 (UO-31 [10]): 0.468 µM | CC50 (UO-31 [10]; [16]): > 100 µM | TGI (UO-31 [10]; read-out: pTGI (converted)): 2.51 µM | growth at 0.1 µM (SF-295): 94% | growth at 10 µM (SR [11]): 4% | growth at 1 µM (SK-MEL-5): 13% | growth at 0.1 µM (786-0 [12]): 87% | TGI (UACC-62 [13]; read-out: TGI): 1.47 µM | GI50 (UACC-62 [13]): 0.331 µM | CC50 (UACC-62 [13]): 7.24 µM | TGI (UACC-62 [13]; read-out: pTGI (converted)): 1.48 µM | growth at 1 µM (UO-31 [14]): 23% | growth at 100 µM (SW-620 [15]): -23%
